This note sets out measurements from publication PMC9810445 (Biomolecules & Therapeutics, 2022).

This assay deals with T1, CYP6A8 (Drosophila melanogaster, UniProt Q27593).
T1 sequence (Q27593 1-506): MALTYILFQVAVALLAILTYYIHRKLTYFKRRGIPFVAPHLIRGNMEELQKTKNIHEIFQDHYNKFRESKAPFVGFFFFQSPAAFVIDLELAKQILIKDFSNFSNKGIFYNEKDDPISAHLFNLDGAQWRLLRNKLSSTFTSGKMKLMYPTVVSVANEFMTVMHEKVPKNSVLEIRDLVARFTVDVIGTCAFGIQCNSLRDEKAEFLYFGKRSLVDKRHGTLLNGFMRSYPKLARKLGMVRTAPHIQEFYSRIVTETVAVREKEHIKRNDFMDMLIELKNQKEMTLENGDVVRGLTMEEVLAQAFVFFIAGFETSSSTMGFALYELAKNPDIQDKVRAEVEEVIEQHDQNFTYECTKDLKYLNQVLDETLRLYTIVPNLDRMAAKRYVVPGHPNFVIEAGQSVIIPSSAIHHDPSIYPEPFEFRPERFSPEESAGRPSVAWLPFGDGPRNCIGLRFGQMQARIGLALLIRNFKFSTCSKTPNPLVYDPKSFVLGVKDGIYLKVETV
The assay is described as follows: UV-visible spectral binding titration. Put shortly:
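Recombinant C-terminally His6-tagged CYP6A8 was expressed in E. coli from pCW and purified by Ni2+-NTA chromatography. Enzyme was diluted to 1 µM in 100 mM potassium phosphate (pH 7.6) and split between sample and reference cuvettes. Fatty acid was added stepwise and 350–500 nm difference spectra were recorded. Kd was derived by plotting the peak-to-trough absorbance difference against ligand concentration.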
For the molecule `CCCCCCCCCC(=O)O` [capric acid], the Kd (commonly the constant that tells how readily two partners part at equilibrium) turned out to be 144 ± 20 µM.

The molecule `CCCCCCCC(=O)O` [octanoic acid] registered a Kd of 713 ± 46 µM.

In turn, `CCCCCCCCCCCC(=O)O` [lauric acid] returned a Kd of 28 ± 4 µM.
